# Where “and” joins values, the source holds several entries; their conditions need not be identical. Identical values can stand only once. The whole screen tested about 51,000 compounds, of which about 150 (0.29%) were called active. This is one part of a sample in which actives are shown more often than they occur. A number with no mark means an inactive call.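 Rule for the calls: active = both repeat wells score below -2 in polarization z-score versus plate sample wells, excluding overly bright wells; inactive = the rest.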
# Test system: LANA (ORF73) N-terminal peptide binding to nucleosomes, Human herpesvirus 8
# Assay: inhibitors of KSHV LANA-nucleosome binding, primary screen, biochemical, fluorescence polarization, FITC-LANA1-23, chicken nucleosomes (AID 720717)
# Details: FITC-LANA1-23 / chicken nucleosome fluorescence polarization; active compounds read low
# Method in brief: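 test system = FITC-LANA peptide and chicken nucleosomes | amount = 240 nM purified chicken nucleosomes (480 nM peptide binding sites), final | reagent = 50 nM FITC-LANA1-23 probe | medium = TEN-BT buffer, pH 7.5 | doses = single compound addition by pin transfer, 100 nL per well | timing = 10–45 min, room temperature | detection = fluorescence polarization | repeats = duplicate plates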
row,Structure (SMILES),z-score
1,O=C(CC1Nc2ccccc2NC1=O)Nc1ccccc1NC(=O)CC1Nc2ccccc2NC1=O (centres undefined),-0.867
2,O=C1Nc2ccccc2N(c2ccccc2)N1,-3.48 (active)
3,CCC(=O)N1CCc2cc(S(=O)(=O)NCC(OC)OC)ccc21,0.461
4,Cc1ccc(C(CC(=O)O)c2ccccc2)c(O)c1 (centres undefined),0.53
5,N#CCn1cc(C(=O)C(F)(F)F)c2ccccc21,0.359
6,N#Cc1c(F)cccc1NC(=O)CN1CCCCC1,-0.136
7,CCN1C(=Nc2ccc(O)cc2)SC/C1=C\C(=O)OC,2.25
8,Cc1cccc(C)c1N1CCN(S(=O)(=O)N2CCCCC2)CC1,-1.66
9,O=c1[nH]ncc2c1[nH]c1ccccc12,0.221
10,Cc1cc(C)n(C(C)CC(=O)Nc2ccc(CN3CCC(C)CC3)cc2)n1 (centres undefined),-0.62
11,O=C1NC(c2ccccc2)=NC1(Nc1ccccn1)C(F)(F)F (centres undefined),0.245
12,CCc1ccc(N2COc3ccc4c(CC)cc(=O)oc4c3C2)cc1,0.115
13,CS(=O)(=O)C1=NSC2=NC(=O)/C(=C\c3ccco3)C(=N)N21,-0.748
14,Cc1ccccc1-c1n[nH]n2c1nc(=O)c1cc(Cl)ccc12,0.639
15,CCCCc1ccc(NC(=O)CC)c(C)c1,1.52
16,O=C(NC1CCCC1)c1[nH]nc2c1CCc1ccccc1-2,0.227
17,N/C(=N\O)c1cnn2c(C(F)(F)F)cc(C(F)(F)F)nc12,-0.264
18,COc1ccc(NC(=O)c2cn(-c3ccccc3)nc2SC)cc1,-0.623
19,Nc1nc(SC23CC4CC(CC(C4)C2)C3)ns1,-1.08
20,O=C1NN=C(c2ccccc2)C1CCO (centres undefined),-0.74
21,Cc1ccc(-c2nc3ccccc3[nH]2)cc1NC(=O)C(C)C,-0.762
22,COc1ccc(Cn2ccc3nc4ccn(Cc5ccc(OC)cc5)c(=O)c4cc3c2=O)cc1,0.327
23,O=C(CC1OCCN(Cc2ccccc2)C1=O)Nc1ccc(F)cc1 (centres undefined),0.194
24,Cc1ccc(C(C(=O)NCc2ccccc2)N(C(=O)C2COc3ccccc3O2)c2cccc(O)c2)o1 (centres undefined),-0.115
25,N#CC1=C(SCC(N)=O)NC2=C(C(=O)CCC2)C1c1ccco1 (centres undefined),0.283
26,CCCCn1cc(/C=N/NC(=O)c2cc3cc(OC)ccc3n2C)c2ccccc21,-0.47

row,Structure (SMILES),z-score
1,CC[N+](C)(CC)CCC[n+]1c(-c2ccccc2)c2cc(N)ccc2c2ccc(N)cc21,-3.89 (active) and -3.44 (active)
2,Cc1ccc(C(=O)NC(C(=O)O)c2ccccc2)cc1 (centres undefined),0.558
3,O=C(CSc1nnc(Cc2cc(=O)[nH]c(=O)[nH]2)n1-c1ccccc1)NCc1ccco1,0.726
4,CN(C(=O)CSc1nc(N)cc(=O)[nH]1)c1ccccc1,-0.19
5,CC(=O)O/N=C/c1ccc(N(C)C)cc1,0.621
6,Cc1cc(C)nc(-n2nc(C)c3c2N(C)C(=O)CC3c2ccccc2Cl)n1 (centres undefined),0.097
7,Cc1ccc(Cn2cc(C(=O)Nc3cccnc3)ccc2=O)cc1,-0.673
8,O=C(Nc1ccc(-c2cn3cccnc3n2)cc1)C1CCCC1,0.642
9,COCCNC(=O)c1cccc(OC(C)C)c1,0.494
10,Cc1cc(OCCN2CCOCC2)nc(N2CCOCC2)n1,0.348
11,N/C(=N\OC(=O)Nc1ccccc1)c1ccno1,-0.0325
12,Cc1cc(-c2ccc(S(=O)(=O)NC3CCCc4ccccc43)s2)n[nH]1 (centres undefined),0.15
13,S=c1[nH]nc(NCCc2ccccc2)s1,0.44
14,O=C1C2C3C=CC(C3)C2C(=O)N1C1CC2CCC1C2 (centres undefined),-0.407
15,CCc1ccc(NS(=O)(=O)c2cnn(CC)c2)cc1,-1.21
16,COc1ccc(CNC(=O)C(NS(=O)(=O)c2cccc3nsnc23)C(C)C)cc1 (centres undefined),-1.48
17,CCc1c(C)nc2c(OC)cccc2c1Cl,-0.847
18,CCCc1cc(=O)[nH]c2c1c(C)nn2-c1cccc(F)c1,1.12
19,O=C(O)COc1ccc(CN2CCCC2)cc1,0.199
20,Cc1nnc(NC2CC2)c2c1nnn2Cc1ccc(F)cc1,0.653
21,CN(C)C(=O)CN1CCC(N2CCCCC2)CC1,-0.624
22,CCCCC(C)C(N)=O (centres undefined),-0.323
23,COc1ccc(C2C3=C(CCCC3=O)N(CC(=O)O)C3=C2C(=O)CCC3)cc1,1.54
24,CCN(CC)S(=O)(=O)c1c(C)nn(S(=O)(=O)c2ccccc2)c1C,1.21
25,Cc1ccc(-c2nc3scc(CCNC(=O)Cc4ccccc4)n3n2)cc1,-0.82
26,CCn1c(N2CCN(C(=O)Nc3ccc(Cl)c(C(F)(F)F)c3)CC2)nc2ccccc21,-1.36

row,Structure (SMILES),z-score
1,COc1cccc(NS(=O)(=O)c2ccc3[nH]cc(C(=O)N4CCCCC4C)c(=O)c3c2)c1 (centres undefined),0.613
2,NCc1cc(C2CC2)n[nH]1,-0.734
3,CCCn1c(SCC(=O)N2CCCc3ccccc32)nnc1C(C)C,-2.58
4,Cc1ccc(C2=Nc3ccccc3N(CC(=O)Nc3ccc4c(c3)OCO4)C(=O)C2)cc1,-1.02
5,N/C(=N\OC(=O)CC1CCCCC1)c1ccccc1,-0.568
6,C[C@]12CCC(=O)C=C1C=CC1C2CC[C@@]2(C)C1CC[C@@]21CCC(=O)O1 (some centres undefined),0.0125 and 0.276
7,COc1ccc(CCN2C(=O)CSC2c2ccc3cccc(O)c3n2)cc1OC (centres undefined),1.12
8,CN(Cc1ccccc1)c1ncnc2c1nc1n2CCCCC1,-0.37
9,CCN(CC)C(=O)Cc1c(C(=O)O)[nH]c2ccc(Cl)cc12,0.22
10,O=S(=O)(c1cnc[nH]1)N1CCN(Cc2ccccc2)CC1,-0.596
11,Cc1ccc2c(n1)sc1c(=O)n(-c3ccccc3)nnc12,0.192
12,O=C1C=CC(=O)N1Nc1ccccc1,0.669
13,COC(=O)CSc1nc(-c2ccccc2)cc(C)c1C#N,-0.143
14,O=C(O)c1cccc2c1C(=O)N(C1CCCC1)C2,0.735
15,CCNc1nc(N2CCOCC2)c2ccccc2n1,1.02
16,OCc1cccnc1Sc1ccccc1,0.147
17,CCCc1cc(SCC(=O)O)n2c(nc3ccccc32)c1C#N,-0.397
18,Cc1cccc2cnn(CC(=O)N3CCc4ccccc4C3)c12,0.198
19,CC(=O)Nc1ccc(NCC(O)Cn2ccc3ccccc32)cc1 (centres undefined),1.77
20,O=C(CN1Cc2ccccc2C1=O)N1CC=C(c2ccccc2)CC1,-0.481
21,COC(=O)c1ccc(NS(=O)(=O)c2cc(C(=O)OC)n(C)c2)cc1,-0.537
22,CN(C)C(CNC(=O)c1cc2ccccc2oc1=O)c1ccco1 (centres undefined),-0.421
23,COC(=O)c1nnn(-c2nonc2N)c1CN1C(=O)c2ccccc2C1=O,-0.366
24,CCCCCn1c(=O)[nH]c2cc(C(=O)Nc3cc(OC)c(OC)c(OC)c3)ccc2c1=O,-0.668
25,O=C1c2ccccc2C(=O)N1CNc1ccc(I)cc1,-0.239
26,O=C(Cc1ccccc1)n1nc(-c2ccco2)nc1NCc1ccccc1,0.165

row,Structure (SMILES),z-score
1,S=C(Cc1ccccc1)N1CCCCC1,0.211
2,CCNC(=O)CC1C(=O)N(c2ccc(OC)cc2)C(=O)N1CCOC (centres undefined),-0.571
3,COc1cccc(NC(=O)c2cc(-c3cccc(OC)c3)n[nH]2)c1,-1.44
4,O=C(CNc1ccc(C(=O)O)cc1)NCc1ccc2c(c1)OCO2,0.298
5,O=C(O)c1ccc(Sc2ccccc2C(=O)O)c(C(=O)O)c1,0.129
6,CN(C)CCC(O)c1cc(Cl)sc1Cl (centres undefined),0.472
7,CN(C)c1ccc(-c2nnc(-c3cccnc3)o2)cc1,-0.139
8,COc1ccc(CNC(=O)NC2CCN(S(=O)(=O)c3ccc(OC)cc3)CC2)cc1,0.0685
9,NNC(=O)Cc1csc(CC(N)=O)n1,-1.71
10,COc1ccc(C2=NS(=O)(=O)N(C)C(C(=O)NCC(C)C)=C2)cc1OC,-0.724
11,Clc1ccc(C2N=C(c3cnccn3)NN2)cc1 (centres undefined),-2.98 (active)
12,CC(C)(C)C(=O)N(Cc1ccccc1)c1ccccn1,0.774
13,Cc1[nH][nH]c(=O)c1C(c1cccc(Cl)c1)C(C#N)C#N (centres undefined),-0.349
14,COc1ccc(CCN(C)C2CCNCC2)cc1OC,-0.052
15,O=c1c(-c2cc3ccccc3o2)[n+]([O-])c2ccccc2n1O,-2.61 (active)
16,Cc1ccc(C(=O)N2CCCN(C)CC2)o1,-1.2
17,O=C(NCc1ccncc1)C1CCN(C(=O)c2cccc(Cl)c2)CC1,0.832
18,Cc1ccsc1/C=N/c1sc2c(c1C#N)CCCC2,-0.764
19,Cc1ccc(C(=O)Nc2nc3ccc(S(N)(=O)=O)cc3s2)cc1C,-0.589
20,O=C(C1CCN(Cc2cnn(-c3ccccc3)c2-n2cccc2)CC1)N1CCC2(CC1)OCCO2,0.0245
21,COC(=O)c1ccccc1NC(=O)C(F)(F)F,-0.55
22,Cc1ccc(S(=O)(=O)Nc2cccc(C(=O)N3CCCCC3)c2)cc1,1.2
23,CCCCSC1=NC(=O)CC(=O)N1,-1.46
24,Cn1c(=O)c2c(nc(N3CCNCC3)n2C)n(C)c1=O,0.302
25,CCOC(=O)c1nn(-c2ccccc2)c(C(=O)OCC)c1N(C(=O)CC)C(=O)CC,-0.275
26,COc1cc(Br)cc(/C=N/O)c1O,-0.372
